# Source: ChEMBL document CHEMBL1150428, “CYP53A15 of Cochliobolus lunatus, a target for natural antifungal compounds” (J Med Chem, 2008)
# Experiments:
# Curvularia lunata [1] = assay: Antifungal activity against Cochliobolus lunatus delta bph at 5 mM assessed as initial growth inhibition time; type: functional
# Procedure, shortened: (§1)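 Δbph deletion strain of C. lunatus (bph gene replaced by hph, hygromycin-selected) on agar with 5 mM test compound, in triplicate. Plates centrally inoculated with 7 mm mycelial disks from a 48 h culture. Radial growth rate (mm/h) measured; initial growth inhibition time (h) taken as the intercept of the extrapolated linear growth phase at 7 mm.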
# Curvularia lunata [2] = assay: Antifungal activity against Cochliobolus lunatus at 5 mM assessed as initial growth inhibition time; type: functional
# Procedure, shortened: (§2)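 C. lunatus m118 on agar plates in triplicate, each inhibitor at 5 mM alone or at 5 mM combined with 0.1 mM benzoic acid. Plates centrally inoculated with 7 mm mycelial disks taken from a 48 h solid culture. Radial growth rate (mm/h) from colony diameter over time. Initial growth inhibition time (h) is the time-axis intercept of the linear growth phase extrapolated to 7 mm diameter.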
# Curvularia lunata [3] = assay: Antifungal activity against Cochliobolus lunatus at 5 mM assessed as radial growth rate; type: functional; procedure, shortened: as §2
# Curvularia lunata [4] = assay: Antifungal activity against Cochliobolus lunatus delta bph at 5 mM assessed as radial growth rate; type: functional; procedure, shortened: as §1
# [5] = Inhibition of Cochliobolus lunatus CYP53A15 expressed in Escherichia coli; parameters: species or system Curvularia lunata
# Procedure, shortened: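 His-tagged CYP53A15 from E. coli C43(DE3), Ni-NTA purified, reconstituted with rabbit liver NADPH-P450 reductase and DLPC in pH 7.4 phosphate. Reaction started with 1 mM NADPH and benzoate. para-Hydroxybenzoate formation quantified by HPLC of quenched reactions over time. Enzyme at 5 µM, inhibitors at 300 and 600 µM. Kinetic constants from simultaneous progress-curve analysis.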
# Curvularia lunata [6] = assay: Antifungal activity against Cochliobolus lunatus at 0.1 mM assessed as initial growth inhibition time; type: functional; procedure, shortened: as §2
# Curvularia lunata [7] = assay: Antifungal activity against Cochliobolus lunatus at 0.1 mM assessed as radial growth rate; type: functional; procedure, shortened: as §2
# Curvularia lunata [8] = assay: Antifungal activity against Cochliobolus lunatus; type: functional
# Procedure, shortened: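 C. lunatus m118 (wild type). MIC, the lowest concentration preventing visible growth after overnight incubation, determined by the Radford method.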
MIC (Curvularia lunata [8]) [mM],SMILES,Activity (Curvularia lunata [1]) [h],Activity (Curvularia lunata [2]) [h],Activity (Curvularia lunata [3]) [millimeter/hr],Activity (Curvularia lunata [4]) [millimeter/hr],Ki [5] [µM],Activity (Curvularia lunata [6]) [h],Activity (Curvularia lunata [7]) [millimeter/hr]
,C/C=C\c1ccc(O)c(OC)c1 [ISOEUGENOL],>1800,56,0.29,0,14.2,,
,Cc1ccc(C(C)C)c(O)c1 [THYMOL],,,,,8.2,,
,COc1cc(C=O)ccc1O [VANILLIN],,12,0.55,,29.7,,
,C=CCc1ccc(O)c(OC)c1 [EUGENOL],,20,0.57,,26.2,,
5,O=C(O)c1ccccc1 [BENZOIC ACID],>1800,56,0.22,0,,12,0.55
